Shown are actives, neighbours in structure and some others; about 5.5% of the full set was active somewhere.
STAT3 blocker = IL-6 driven STAT3 reporter inhibitors, primary screen, U3A cells, luciferase, luminescence, MLSCN library; IL-6 STAT3-luciferase reporter; host cell line lacks STAT1; 190,000 compounds, 0.89% hits; AID 862, 2007; inhibition, % at 5.5 µM;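 active = inhibition above the mean inhibition across all screened compounds plus 3 SD, cut at about 44% in these data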
HSV replic up = enhancers of HSV replication in host cells, fold increase, host cell viability | HSV replication augmentation in cells | maximum fold increase | 220,000 compounds, 0.005% hits; in the data active = maximum fold increase above about 1.5; inconclusive = no clear call, values can overlap the other calls; tested in PC3 cells
STAT1 activator = STAT1 signaling activators, primary screen, cell-based, HTS, luciferase reporter; NIH 3T3 STAT1-luciferase reporter, IFN-gamma, luminescence; 100% = IFN-gamma alone, no compound; activation (% of control), % at 5.5 µM; 200,000 compounds, 2.6% hits;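 active = activation above the screen-wide mean activation plus 3 SD, cut at about 130% in these data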
Cl transport mod = KCC2 cotransporter modulators, thallium flux, primary screen, cell-based, HEK293 KCC2, FluoZin-2 fluorescence, MLSMR; Solute carrier family 12 member 5 (Homo sapiens), Q9H2X9; KCC2 cells, thallium flux FluoZin-2 fluorescence; B-score of Tl+ flux slope (higher = more flux/activation; lower = inhibition) at 10 µM; 190,000 compounds, 2.2% hits; AID 1456, 2008;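 active = thallium flux slope and its plate-corrected score both differing from the plate sample mean at a set confidence after two filtering rounds, in either direction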;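 note: slope of fluorescence scaled to starting intensity during 10 to 20 s after thallium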
STAT1 inh = STAT1 signaling inhibitors, primary screen, cell-based, HTS, luciferase reporter | NIH 3T3 STAT1-luciferase reporter, IFN-gamma, luminescence | inhibition, % at 5.5 µM | 200,000 compounds, 0.35% hits | AID 920, 2007;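 active = inhibition above a set limit, the mean inhibition across all tested compounds plus 3 SD, cut at about 34% in these data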
STAT3 act = IL-6 driven STAT3 reporter potentiators, primary screen, U3A cells, luciferase, luminescence, MLSCN library | IL-6 STAT3-luciferase reporter; 100% = signal with IL-6 EC80 alone | activation (% of control), % at 5.6 µM | 190,000 compounds, 0.91% hits | AID 871, 2007;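 active = activation above the screen-wide mean of compound activation plus 3 SD, cut at about 130% in these data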
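Test system: STAT3-luciferase reporter U3A cells; Detection: reporter luminescence signal; Times: 1 h compound pre-exposure, 6 h IL-6 stimulation, 37 °C; Benchmarks: IL-6-only high control; Also added: IL-6 stimulus at 33 ng/mL final.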
KCC2 sec1 = KCC2 modulators in sodium-free buffer, confirmation, cell-based, HEK293 KCC2, thallium flux, secondary assay; shares compounds with Cl transport mod; FluoZin2 fluorescence; stronger effect = higher value; normalised thallium flux (F/F0 slope) at 10 µM; 3,700 compounds, 15% hits;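 active = thallium flux slope above the same plate's solvent-only control mean plus 3 SD; inconclusive = the two replicate wells disagree; inactive = no significant difference from solvent-only control wells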
KCC2 bumet counter = thallium flux persisting under bumetanide in KCC2 cells, confirmation, counter-screen for KCC2 modulator project, cell-based, HEK293 KCC2, FluoZin2, secondary assay 3; shares compounds with Cl transport mod; HEK293-KCC2 + bumetanide/ouabain; stronger effect = higher value; normalized thallium flux at 10 µM; 3,700 compounds, 49% hits;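 active = thallium entry rate above the same plate's blocked-transporter control wells by more than 3 SD; inconclusive = the two repeat wells disagree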;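 note: raw slope of fluorescence over initial fluorescence between 10 and 20 s after thallium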
KCC2 sec2 = KCC2 modulators without ouabain present, confirmation, cell-based, HEK293 KCC2, thallium flux, FluoZin2, secondary assay 2; shares compounds with Cl transport mod; thallium flux FluoZin2 fluorescence; actives lie on both sides; F/F0 rise rate, 10–20 s post-thallium; normalized thallium flux at 10 µM; 3,700 compounds, 23% hits;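 active = thallium flux slope more than 3 SD above or below the plate's solvent-only control mean, mostly below; inconclusive = the two repeat wells disagreed; inactive = no significant shift from solvent-only controls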
HEK counter1 = thallium flux modulation in parental HEK cells, confirmation, counter-screen for KCC2 modulator project, cell-based, counterscreen 1; thallium flux rate (normalised fluorescence) at 10 µM; shares compounds with Cl transport mod; HEK293 parental cells, thallium flux FluoZin2, ouabain; baseline-ratio fluorescence slope, 10–20 s after thallium; 3,700 compounds, 46% hits;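 active = thallium flux rate significantly above the same plate's solvent-only control wells, beyond their mean plus 3 SD; inconclusive = the two replicate wells gave conflicting results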
KCC2 ouabain = KCC2 inhibitors and activators, ouabain retest, confirmation, HEK-KCC2 cells. 3,700 compounds, 48% hits. raw Tl+ flux slope (below DMSO = inhibition, above = activation) at 10 µM. HEK293-KCC2, thallium flux FluoZin2 fluorescence; bidirectional: low = inhibitor, high = activator. AID 1717, 2009. shares compounds with Cl transport mod;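 active = thallium flux slope beyond 3 SD from same-plate DMSO control mean in most replicates, usually higher, sometimes lower; inconclusive = repeat tests gave conflicting results; inactive = no significant difference from controls in most replicates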;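 note: slope of initial-normalized fluorescence between seconds 10 and 20 after thallium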
HEK293 Tl flux2 = native HEK Tl+ uptake effects, second counter-screen – HEK cells, counterscreen 2, counter-screen for KCC2 modulator project, confirmation; HEK293 parental, thallium flux FluoZin-2 fluorescence slope; thallium flux slope at 10 µM; AID 1718, 2009; 3,700 compounds, 33% hits; shares compounds with Cl transport mod;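 active = thallium flux slope above the same plate's solvent-control mean plus 3 SD in both duplicate wells; inconclusive = duplicate wells that disagreed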;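 note: run without ouabain in cells lacking the KCC2 cotransporter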
Numbers stand for hits; i = inactive; ? = inconclusive; nt = no result shown.

SMILES	STAT3 blocker	HSV replic up	STAT1 activator	Cl transport mod	STAT1 inh	STAT3 act	KCC2 sec1	KCC2 bumet counter	KCC2 sec2	HEK counter1	KCC2 ouabain	HEK293 Tl flux2
Cn1cc(S(=O)(=O)N2CCN(c3cccc(Cl)c3)CC2)c(=O)n(C)c1=O	nt	i	nt	i	nt	nt	nt	nt	nt	nt	nt	nt
CCc1c(O)nc(SCC(=O)Nc2ccc(C)cc2)n(C2CCCCC2)c1=O	i	i	i	nt	i	i	i	i	i	i	0.016	i
O=C(CSc1ccc(Cl)cc1)NCc1ccncc1	i	i	i	i	i	i	nt	nt	nt	nt	nt	nt
O=[N+]([O-])c1ccccc1OCCOc1ccccc1[N+](=O)[O-]	nt	i	nt	i	nt	nt	nt	nt	nt	nt	nt	nt
O=C(NC(=S)Nc1ccc(Br)cn1)c1cncc(Br)c1	i	i	i	i	i	i	nt	nt	nt	nt	nt	nt
NC(=O)N/N=C/c1cc(Br)ccc1OC(=O)c1ccccc1	i	i	i	i	i	i	nt	nt	nt	nt	nt	nt
Cc1sc(/N=C/c2ccccc2O)c(C#N)c1C	i	nt	i	nt	i	i	nt	nt	nt	nt	nt	nt
Cc1ccc2nc3c(cc2c1)CN(Cc1ccco1)C(=NCC1CCCO1)S3 (centres undefined)	i	i	i	3.05	i	i	i	?	i	i	i	i
COc1nc(OCCNC(C)=O)nc(N(C)C)n1	i	i	i	i	i	i	i	i	i	i	i	i
O=C(NC(=S)Nc1ccccn1)c1cncc(Br)c1	i	i	i	6.2	i	i	i	0.017	i	0.015	?	0.014
Cc1ccc(S(=O)(=O)NCc2cn3c(C)csc3n2)cc1	i	i	i	i	i	i	nt	nt	nt	nt	nt	nt
COc1ccc(N/N=C(/C#N)S(=O)(=O)C(C)(C)C)cc1	i	i	i	i	i	i	nt	nt	nt	nt	nt	nt
CCC(C(=O)NC1CCCCC1)n1c(SCc2ccccc2F)nc2ccncc21 (centres undefined)	i	i	i	i	i	i	nt	nt	nt	nt	nt	nt
CCOc1ccc(OCC)c(NS(=O)(=O)c2cccc3nsnc23)c1	i	i	i	18	i	i	0.013	0.073	i	0.027	0.035	0.013
NC(=O)CC(NC(=O)Cc1ccc(Br)cc1)c1ccc(NCCc2ccc(F)cc2)c([N+](=O)[O-])c1 (centres undefined)	nt	i	nt	-3	nt	nt	i	i	?	?	i	i
O=C(N/N=C1\CCCc2ccccc21)c1cccc([N+](=O)[O-])c1	i	i	i	4.4	i	i	?	0.023	i	0.012	i	0.012
Cc1ccc(/C=C2\NC(=S)NC2=O)cc1[N+](=O)[O-]	i	i	i	3	i	i	i	i	i	i	i	i
C=C(C)C1CC=C(C)/C(=N\NC(=S)Nc2ccc(C)cc2)C1 (centres undefined)	i	i	i	4.62	i	i	i	0.0222	i	0.0119	0.0402	0.0112
